Laboratory results published in paper PMC3171079 (The Journal of General Physiology, 2011).
Entries after “also recorded” stand apart in the source; their conditions may differ.

Assays:
[1] = tested on: Cx26/Cx32T junctional channels; experiment: Parachute assay for gap junctional communication; type: cell-based, rat; conditions: n = 4–9
In short: (§1)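 Parachute dye-coupling assay. Connexin-expressing HeLa donor cells were labelled for 30 min at 37°C with 10 µM CM-DiI plus 5 µM calcein-AM, washed in PBS/glucose, trypsinized and seeded at ~1:150 onto semi-confluent unlabelled receiver monolayers. Cells attached for 3 h at 37°C with extracellular taurine. Calcein-positive receivers per DiI-labelled donor were averaged and normalized to control cultures.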

[2] = tested on: nontagged Cx26 junctional channels; experiment: Parachute assay for gap junctional communication; type: cell-based; conditions: n = 4–9; for Intercellular calcein transfer: extracellular taurine, normalized to control
In short: as §1

[3] = tested on: heteromeric Cx26Tc/Cx32 hemichannels; experiment: TSF liposome hemichannel activity, tag cleaved; type: biochemical, rat
In short: (§2)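 Tagged rat hemichannels were anti-HA immunopurified from dox-induced Tet-On HeLa, then cleaved with 2 U thrombin for 18 h at 4°C, leaving LVPR at the C-terminus. They were reconstituted by gel filtration into rhod-PE-labelled liposomes in urea buffer, then centrifuged for 3 h at 37°C through iso-osmolar urea/sucrose gradients containing aminosulfonate. Band densities were read by refractometry. Lower-band fraction was Poisson-corrected, normalized per preparation and pooled.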

Cx26T/Cx32 hemichannels = experiment: Hemichannel calcein uptake by HeLa cells; type: cell-based, rat; conditions: extracellular taurine, low [Ca2+]ex; n = 3
[4] = tested on: heteromeric Cx26/Cx32T hemichannels; experiment: TSF liposome hemichannel activity; type: biochemical, rat; conditions: taurine-exposed liposomes
In short: (§3)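 Rat connexins carrying a C-terminal thrombin-site–HA(HN)6 tag were expressed in Tet-On HeLa (1 µg/ml dox, 48 h). Hemichannels were octylglucoside-solubilized, anti-HA immunopurified and reconstituted into PC/PS/rhod-PE liposomes entrapping urea buffer. Taurine was present in iso-osmolar urea/sucrose gradients (300,000 gav, 3 h, 37°C). Bands were followed by rhod-PE fluorescence, densities by refractometry at 25°C. Lower-band fraction was Poisson-corrected and normalized to the preparation maximum.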

[5] = tested on: homomeric Cx26T hemichannels; experiment: TSF liposome hemichannel activity; type: biochemical, rat
In short: as §3

[6] = tested on: Cx26CT–^biotCL3 interaction; experiment: CT+CL peptide-binding assay; set-up: species or system rat
[7] = tested on: hemichannels that contained connexin26 (Cx26), homomeric or with Cx32 (heteromeric); conditions: cytoplasmic concentrations; ref Tao and Harris, 2004; cited from earlier work
[8] = tested on: untagged homomeric Cx26 hemichannels; experiment: TSF liposome hemichannel activity, untagged; type: biochemical; conditions: with AS treatment
[9] = tested on: heteromeric Cx26/Cx32Tc hemichannels; experiment: TSF liposome hemichannel activity, tag cleaved; type: biochemical, rat
In short: as §2

[10] = tested on: Cx26T/Cx32 junctional channels; experiment: Parachute assay for gap junctional communication; type: cell-based, rat; conditions: extracellular taurine; normalized to control; n = 4–9
[11] = tested on: heteromeric Cx26T/Cx32 hemichannels; experiment: TSF liposome hemichannel activity; type: biochemical, rat
In short: as §3

Cx26/Cx32T hemichannels = experiment: Hemichannel calcein uptake by HeLa cells; type: cell-based, rat; conditions: extracellular taurine, low [Ca2+]ex; n = 3
[12] = tested on: homomeric Cx32T hemichannels; experiment: TSF liposome hemichannel activity; type: biochemical, rat; conditions: taurine-exposed liposomes
In short: as §3

[13] = tested on: untagged heteromeric Cx26/Cx32 hemichannels; experiment: TSF liposome hemichannel activity, untagged; type: biochemical; conditions: with AS treatment
[14] = tested on: the different tagged connexin hemichannels other than Cx26/Cx32T; experiment: Hemichannel calcein uptake by HeLa cells; type: cell-based, rat; conditions: extracellular taurine, low [Ca2+]ex; n = 3
[15] = 37°C; source not given; cited from earlier work
[16] = tested on: homomeric Cx32Tc hemichannels; experiment: TSF liposome hemichannel activity, tag cleaved; type: biochemical, rat
In short: as §2

Cx26CL–Cx26CT complex = experiment: 1H-15N HSQC NMR, effect of taurine on CL–CT complex; type: binding, rat; conditions: pH 7.0, 42°C
[17] = tested on: nontagged Cx26 hemichannels; experiment: Hemichannel calcein uptake by HeLa cells; type: cell-based; conditions: extracellular taurine, low [Ca2+]ex; n = 3
In short: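 HeLa clone stably expressing nontagged Cx26. Semi-confluent monolayers were washed, then loaded for 30 min at 37°C in low-Ca buffer (0.5 mM CaCl2, 30 mM KCl, 11 mM glucose, Tris pH 7.4) with 100 µM calcein, with or without taurine. Cells were washed in 2 mM Ca buffer and imaged. Dye-containing cells were counted, and each taurine condition was normalized to its own taurine-free control.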

Cx26CL (15N-labeled) = experiment: 1H-15N HSQC NMR interaction; type: binding, rat; conditions: 10 µM Cx26CL, pH 7.0, 42°C, 6% LPPG, 20 mM MES
[18] = tested on: Cx32T junctional channels; experiment: Parachute assay for gap junctional communication; type: cell-based, rat; conditions: extracellular taurine; normalized to control; n = 4–9
In short: as §1

[19] = tested on: homomeric Cx26Tc hemichannels; experiment: TSF liposome hemichannel activity, tag cleaved; type: biochemical, rat; conditions: 10 mM taurine; tag cleaved (LVPR left); n = 5–8
In short: as §2

[20] = extracellular HEPES in presence of extracellular taurine
[21] = up to 50 mM of protonated taurine
[22] = tag cleaved (LVPR left), n = 5–8
[23] = 30 mM taurine, 4 mM Cx26CT, 10 µM Cx26CL

Compound: O=S(=O)(O)CCN1CCN(CCO)CC1 [HEPES]
- Block of taurine effect on junctional channel permeability of calcein [1, 20]: effectively eliminated the taurine effect; also recorded: AS insensitive
- Block of taurine effect on junctional calcein transfer [2, 20]: eliminated by HEPES; also recorded: restored AS insensitivity

Compound: NCCS(=O)(=O)O [taurine, β-aminosulfonic acid]
- AS inhibition of hemichannel activity (TSF) ([3]; 10 mM taurine, tag cleaved (LVPR left), n = 5–8): AS inhibition was restored
- Pore narrowing (intermediate band in TSF) ([3]; taurine-exposed liposomes): do not form intermediate bands
- Intercellular calcein transfer ([1]; extracellular taurine, normalized to control): decreased
- Calcein dye uptake (Cx26T/Cx32 hemichannels): absence of effect
- Pore narrowing (intermediate band in TSF) [4]: do not form intermediate bands
- Effect on pore diameter (TSF band density) ([5]; 10 mM AS (taurine)): no discernable effect on the pore diameter
- Inhibition of hemichannels (TSF) [5, 21]: not inhibited
- Taurine concentration for complete dissociation of CL–CT peptides ([6]; 10 µM ^biotCL3, not fit to any standard binding isotherm): ~5 mM
- Disruption of CL–CT peptide interaction ([6]; 1 mM taurine, pH 6.5, 10 µM ^biotCL3): Approximately 50%
- Effect of taurine on Cx26CT–CL3 interaction ([6]; 10 mM taurine, 10 µM CL peptide): substantial but not complete dissociation; also recorded: substantially reduced
- Concentration dependence of disruption of CL–CT interaction ([6]; pH 6.5 and 7.4, 10 µM ^biotCL3): a linear function of the log of taurine concentration
- pH dependence of taurine disruption of CL–CT interaction ([6]; pH 6.5 versus 7.4, 10 µM ^biotCL3): substantially greater at the lower pH
- Inhibition of Cx26-containing hemichannels by cytoplasmic AS [7]: inhibitory at cytoplasmic concentrations
- Occlusion of hemichannels (TSF band shift from lowest to upper band) [8]: full occlusion of the hemichannels
- AS sensitivity of hemichannel activity (TSF) [9, 22]: AS sensitive
- Pore narrowing (intermediate band in TSF) ([9]; taurine-exposed liposomes): do not form intermediate bands
- Intercellular calcein transfer [10]: not in the Cx26T/Cx32 cells or the Cx26T cells
- Pore narrowing (intermediate band in TSF) ([11]; taurine-exposed liposomes): do not form intermediate bands
- Inhibition of hemichannels (TSF) [11, 21]: not inhibited
- Completeness of inhibition of dye uptake (Cx26/Cx32T hemichannels): not complete
- Pore narrowing (intermediate band in TSF) [12]: do not form intermediate bands
- Occlusion of hemichannels (TSF band shift from lowest to upper band) [13]: full occlusion of the hemichannels
- Intercellular calcein transfer [2]: markedly reduced
- Intercellular calcein transfer ([2]; listed as AS): substantially reduced
- Calcein dye uptake [14]: absence of effect
- pKa [15]: 8.8
- AS sensitivity of hemichannel activity (TSF) [16, 22]: AS insensitive
- Pore narrowing (intermediate band in TSF) ([16]; taurine-exposed liposomes): do not form intermediate bands
- Effect on Cx26CL–Cx26CT complex by NMR, Fig. 8 B peaks (Cx26CL–Cx26CT complex; [23]): a negligible effect of taurine on the Cx26CL–Cx26CT complex
- Effect on Cx26CL–Cx26CT complex by NMR, Fig. 8 D peaks (Cx26CL–Cx26CT complex; [23]): move to unique positions in the presence of both taurine and the Cx26CT
- Effect on Cx26CL–Cx26CT interaction by NMR, Fig. 8 C peaks (Cx26CL–Cx26CT complex; [23]): taurine reverses the Cx26CL–Cx26CT interaction at this position
- Mode of action on Cx26CT–Cx26CL interaction (Cx26CL–Cx26CT complex; concluded from NMR): competitive inhibitor of the interaction between Cx26CT and the Cx26CL
- Calcein hemichannel uptake [17]: markedly reduced
- Interaction with Cx26CL by NMR (resonance peaks affected) (Cx26CL (15N-labeled); 30 mM taurine): taurine interacts with the Cx26CL at some residues (peaks iii and iv)
- Intercellular calcein transfer [18]: unchanged compared with controls
- AS effect on hemichannel activity (TSF) [19]: remained AS insensitive

Compound: Cx26CT: peptide with sequence corresponding to the Cx26CT (residues 213–226) (LFIRYCSGKSKRPV)
- Interaction with Cx26CL by NMR (resonance peaks affected) (Cx26CL (15N-labeled); 4 mM Cx26CT): more resonance peaks are affected by the Cx26CT than by taurine
